In ChEMBL document CHEMBL1833793 (Bioorg Med Chem Lett, 2011):

Experiments:
[1] = Drug uptake in brain of cPP-induced feeding rat model at 10 mg/kg, po after 6 hrs; format: ADME, organism-based; design: dose 10 mg/kg, route oral; conditions: read-out: Drug uptake
Procedure, shortened: (§1)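 Satellite rats (n = 2/dose) sampled each week alongside the cPP feeding test; Lu-series dosed po at 3, 10 or 30 mg/kg as suspension in 20% HP-β-cyclodextrin; plasma (ng/mL) and brain tissue (ng/g) levels taken at 1, 2, 4, 6 and 24 h post-dose; mean ± SD reported.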

Rattus norvegicus = test: Inhibition of cPP-induced food intake in po dosed rat administered 1 to 24 hrs before cPP challenge measured for 1 hr; format: functional, organism-based
Procedure, shortened: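 Rats with lateral-ventricle cannulae dosed po with 20% cyclodextrin vehicle or drug (3, 10, 30 mg/kg) 1, 2, 4, 6 or 24 h before i.c.v. cPP (0.6 nmol); food intake monitored 1 h; randomized weekly crossover, n = 2/condition, 16–20 per group; percent of vehicle + cPP intake, one-way ANOVA with Newman–Keuls.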

[2] = Tmax in Sprague-Dawley rat at 1 mg/kg, iv and 2 mg/kg, po by HPLC analysis; format: ADME, organism-based; conditions: in vivo
Procedure, shortened: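 Male Sprague–Dawley rats (n = 2) with jugular and carotid cannulae, 200–250 g, dosed 1 mg/kg iv and 2 mg/kg po in crossover after a 24 h washout. Vehicle was 20% beta-cyclodextrin, pH adjusted with methanesulfonic acid. Twelve serial blood samples were taken over 24 h, plasma measured by HPLC-MS/MS, and parameters derived by noncompartmental analysis.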

[3] = Drug uptake in brain of cPP-induced feeding rat model at 10 mg/kg, po after 2 hrs; format: ADME, organism-based; design: dose 10 mg/kg, route oral; conditions: read-out: Drug uptake; procedure, shortened: as §1
[4] = Half life in mouse at 1 mg/kg, iv and 2 mg/kg, po by HPLC analysis; format: ADME, organism-based; conditions: in vivo
[5] = molecular target: T1, 5-hydroxytryptamine receptor 1A (Homo sapiens, UniProt P08908); test: Binding affinity to human 5HT1A receptor
T1 sequence (P08908 whole entry): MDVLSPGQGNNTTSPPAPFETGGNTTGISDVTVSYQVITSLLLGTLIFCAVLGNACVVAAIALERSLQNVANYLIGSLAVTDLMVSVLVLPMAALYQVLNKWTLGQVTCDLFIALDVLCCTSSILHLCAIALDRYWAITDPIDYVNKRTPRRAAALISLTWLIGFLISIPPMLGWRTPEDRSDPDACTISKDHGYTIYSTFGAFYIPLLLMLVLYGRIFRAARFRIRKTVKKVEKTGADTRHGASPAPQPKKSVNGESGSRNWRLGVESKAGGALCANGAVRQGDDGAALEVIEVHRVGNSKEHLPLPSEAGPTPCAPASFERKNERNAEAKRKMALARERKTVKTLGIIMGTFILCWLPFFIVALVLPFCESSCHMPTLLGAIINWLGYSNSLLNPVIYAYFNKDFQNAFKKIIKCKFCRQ

CS(=O)(=O)NC[C@H]1CC[C@H](Nc2nc3c(s2)CCSc2ccccc2-3)CC1
concentration at 6 h [1]: 124 ng/g | inhibition (Rattus norvegicus): Dose-dependent effect | Tmax [2]: 1.9 h | concentration at 2 h [3]: 244 ng/g | half-life [4]: 8.2 h | Ki [5]: 0.478 µM
